# Source: ChEMBL document CHEMBL4251567 (Eur J Med Chem, 2018)
# Legend:
# [1] = target: T1, Histone deacetylase 8 (Homo sapiens) (UniProt Q9BY41); experiment: Inhibition of human recombinant full-length C-terminal His-tagged HDAC8 expressed in baculovirus infected Sf9 insect cell assessed as remaining activity at 4 x 10^-7 M preincubated for 15 mins followed by HDAC-Glo substrate addition measured after 30 mins by fluorimetric method rel;ative to control
# T1 sequence (whole entry): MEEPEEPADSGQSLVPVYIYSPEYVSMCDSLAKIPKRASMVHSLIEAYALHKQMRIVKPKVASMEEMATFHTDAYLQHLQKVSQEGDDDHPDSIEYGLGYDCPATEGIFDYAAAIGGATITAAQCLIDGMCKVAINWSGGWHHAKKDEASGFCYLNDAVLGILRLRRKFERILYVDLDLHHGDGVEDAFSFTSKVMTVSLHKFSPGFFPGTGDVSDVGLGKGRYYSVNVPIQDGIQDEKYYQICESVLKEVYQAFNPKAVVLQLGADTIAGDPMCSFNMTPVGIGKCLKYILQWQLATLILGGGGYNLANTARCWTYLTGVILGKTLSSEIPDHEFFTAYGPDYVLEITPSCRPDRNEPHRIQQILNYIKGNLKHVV
# How it was run: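 Recombinant HDAC8 (75 ng) preincubated 15 min at RT with inhibitor in DMSO in HDAC-Glo buffer. HDAC-Glo reagent added and luminescence read 30 min later. Background taken from a reaction without enzyme; activity as % of DMSO control.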
# [2] = target: T2, Histone deacetylase (Homo sapiens) (UniProt Q13547+O15379+Q9UBN7+Q92769+Q9UQL6+Q8WUI4+Q9BY41+Q96DB2+P56524+Q9UKV0+Q969S8); experiment: Inhibition of HDAC in human HeLa-S3 cell lysates assessed as residual activity at 4.8 x 10^-5 M preincubated for 15 mins followed by HDAC-Glo substrate addition measured after 35 mins by […] relative to control; assay type: protein assay
# [3] = target: Histone deacetylase 1 (Homo sapiens) (UniProt Q13547); experiment: Inhibition of HDAC1 in human HeLa-S3 cell lysates assessed as remaining activity at 2 x 10^-6 M preincubated for 15 mins followed by HDAC-Glo substrate addition […] relative to control
# Chain of Histone deacetylase 1 (Homo sapiens) (Q13547 whole entry): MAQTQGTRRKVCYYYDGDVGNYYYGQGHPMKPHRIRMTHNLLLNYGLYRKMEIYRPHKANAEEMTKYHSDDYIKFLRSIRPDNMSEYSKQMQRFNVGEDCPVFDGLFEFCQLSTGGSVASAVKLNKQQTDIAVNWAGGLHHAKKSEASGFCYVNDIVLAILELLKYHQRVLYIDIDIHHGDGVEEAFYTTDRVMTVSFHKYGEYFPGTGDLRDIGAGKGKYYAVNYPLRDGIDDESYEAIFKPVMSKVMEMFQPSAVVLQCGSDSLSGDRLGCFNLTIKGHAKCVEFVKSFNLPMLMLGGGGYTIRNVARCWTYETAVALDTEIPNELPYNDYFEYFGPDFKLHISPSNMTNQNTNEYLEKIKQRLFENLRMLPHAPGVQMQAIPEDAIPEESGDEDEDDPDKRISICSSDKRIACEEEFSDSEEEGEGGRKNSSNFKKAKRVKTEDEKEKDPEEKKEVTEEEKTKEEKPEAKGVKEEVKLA
# [4] = target: T2, Histone deacetylase (Homo sapiens); experiment: Inhibition of HDAC in human HeLa-S3 cell lysates assessed as residual activity at 1.25 x 10^-5 M preincubated for 15 mins followed by HDAC-Glo substrate addition measured after 35 mins by […] relative to control; assay type: protein assay
# [5] = system: U-937; experiment: Cytotoxicity against human U937 cells assessed as cell viability at 6.4 x 10^-5 M after 44 hrs by MTT assay relative to control; assay type: functional; details: U-937, 44 h, read-out: Activity
# [6] = target: T2, Histone deacetylase (Homo sapiens); experiment: Inhibition of HDAC in human HeLa-S3 cell lysates assessed as residual activity at 2 x 10^-4 M preincubated for 15 mins followed by HDAC-Glo substrate addition measured after 35 mins by fluorimetric method relative to control; assay type: protein assay
# How it was run: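 Lysate (1 μg total protein) in HDAC-Glo buffer was preincubated with inhibitor in DMSO for 15 min at room temperature. HDAC-Glo substrate/developer reagent was added and luminescence read after 35 min. Concentrations are final. Signal corrected for a no-lysate blank; % of DMSO control.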
# [7] = system: U-937; experiment: Cytotoxicity against human U937 cells assessed as cell viability at 1.6 x 10^-5 M after 44 hrs by MTT assay relative to control; assay type: functional; details: U-937, 44 h, read-out: Activity
# [8] = system: Jurkat; experiment: Cytotoxicity against human Jurkat cells assessed as cell viability at 10 uM after 44 hrs by MTT assay relative to control; assay type: functional; details: read-out: Activity
# [9] = target: T2, Histone deacetylase (Homo sapiens); experiment: Inhibition of HDAC in human HeLa-S3 cell lysates assessed as residual activity at 1 x 10^-4 M preincubated for 15 mins followed by HDAC-Glo substrate addition measured after 35 mins by […] relative to control; assay type: protein assay
# [10] = system: U-937; experiment: Cytotoxicity against human U937 cells assessed as cell viability at 3.2 x 10^-5 M after 44 hrs by MTT assay relative to control; assay type: functional; details: U-937, 44 h, read-out: Activity
# [11] = system: U-937; experiment: Cytotoxicity against human U937 cells assessed as decrease in cell viability after 44 hrs by MTT assay; assay type: functional, cell-based; details: Homo sapiens, U-937, 44 h
# [12] = target: T2, Histone deacetylase (Homo sapiens); experiment: Inhibition of HDAC in human HeLa-S3 cell lysates assessed as residual activity at 2.5 x 10^-5 M preincubated for 15 mins followed by HDAC-Glo substrate addition measured after 35 mins by […] relative to control; assay type: protein assay
# [13] = system: Jurkat; experiment: Cytotoxicity against human Jurkat cells assessed as cell viability at 1 uM after 44 hrs by MTT assay relative to control; assay type: functional; details: read-out: Activity
Activity [1] [%],Activity [2] [%],Activity [3] [%],Activity [4] [%],Activity [6] [%],Activity [9] [%],Activity [12] [%],SMILES,viability at 64 µM [5] [%],viability at 16 µM [7] [%],viability at 10 µM [8] [%],viability at 32 µM [10] [%],EC50 [11] [µM],viability at 1 µM [13] [%]
25,12,68,–,–,–,–,CCC(CCCC(=O)Nc1ccccc1)CCC(=O)NO (centres undefined),–,–,–,–,–,–
–,–,–,87,21,35,73,CCCCCCC(CCCC(=O)Nc1ccccc1)CCC(=O)NO (centres undefined),24,37,39,28,16,69
–,–,–,88,19,35,74,O=C(CCC(CCCC(=O)Nc1ccccc1)Cc1ccccc1)NO (racemic),26,69,97,49,28,89
28,–,–,–,–,–,–,O=C(CC[C@H](CCCC(=O)Nc1ccccc1)Cc1ccccc1)NO,–,–,–,–,–,–
